From ChEMBL document CHEMBL4257542, “Design, synthesis, and evaluation of bitopic arylpiperazine-phthalimides as selective dopamine D3 receptor agonists” (Medchemcomm, 2018)
Where “and” joins values, the source holds several entries; their conditions need not be identical. Equal values may be shown once.

Columns and labels:
D(2) dopamine receptor [1] = biological target: T1, D(2) dopamine receptor (Homo sapiens, UniProt P14416); experiment: Displacement of [3H]-sulpiride from human D2 receptor expressed in HEK293 cells at 100 nM after 150 mins by liquid scintillation counting method relative to control; format: cell-based
T1 sequence (P14416 whole entry): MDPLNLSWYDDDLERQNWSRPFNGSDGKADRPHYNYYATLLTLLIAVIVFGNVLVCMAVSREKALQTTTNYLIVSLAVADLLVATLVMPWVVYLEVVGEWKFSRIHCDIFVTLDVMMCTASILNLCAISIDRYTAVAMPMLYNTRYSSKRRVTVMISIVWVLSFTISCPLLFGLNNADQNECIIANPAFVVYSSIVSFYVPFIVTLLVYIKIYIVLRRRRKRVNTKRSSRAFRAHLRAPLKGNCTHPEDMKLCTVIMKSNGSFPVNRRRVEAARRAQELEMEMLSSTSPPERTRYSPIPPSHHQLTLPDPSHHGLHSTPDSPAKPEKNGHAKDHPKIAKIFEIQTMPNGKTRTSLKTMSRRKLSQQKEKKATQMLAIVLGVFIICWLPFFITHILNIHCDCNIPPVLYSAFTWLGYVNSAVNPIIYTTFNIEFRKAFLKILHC

D(3) dopamine receptor [2] = biological target: T2, D(3) dopamine receptor (Homo sapiens, UniProt P35462); experiment: Agonist activity at human D3 receptor expressed in HEK293 cells assessed as inhibition of forskolin-induced cAMP accumulation after 4 hrs by luciferase reporter gene assay; format: functional, cell-based
T2 sequence (P35462 whole entry): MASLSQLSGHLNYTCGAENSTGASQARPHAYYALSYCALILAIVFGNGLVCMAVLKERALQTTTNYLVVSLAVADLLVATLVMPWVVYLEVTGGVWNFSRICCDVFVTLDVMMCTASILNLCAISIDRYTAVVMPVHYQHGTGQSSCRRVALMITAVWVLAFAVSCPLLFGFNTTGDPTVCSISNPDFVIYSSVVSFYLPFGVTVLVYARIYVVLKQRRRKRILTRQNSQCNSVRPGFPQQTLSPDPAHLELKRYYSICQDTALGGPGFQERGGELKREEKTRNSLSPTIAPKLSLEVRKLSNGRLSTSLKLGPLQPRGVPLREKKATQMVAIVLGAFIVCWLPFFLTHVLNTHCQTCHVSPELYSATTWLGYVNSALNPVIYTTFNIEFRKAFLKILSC

D(2) dopamine receptor [3] = biological target: T1, D(2) dopamine receptor; experiment: Displacement of [3H]-sulpiride from human D2 receptor expressed in HEK293 cells at 30 uM after 150 mins by liquid scintillation counting method relative to control; format: cell-based
Procedure, shortened: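 HEK 293 cells transiently transfected with D2R plasmid, kept in serum-free MEM for 4 h and then serum-containing MEM for 24 h, seeded and left overnight. Whole cells were incubated with 2.2 nM [3H]-sulpiride plus test compound for 150 min at 4 °C, rinsed with ice-cold MEM, and lysed in 1% SDS. Bound radioactivity was read by liquid scintillation counting.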

D(2) dopamine receptor [4] = biological target: T1, D(2) dopamine receptor; experiment: Displacement of [3H]-sulpiride from human D2 receptor expressed in HEK293 cells after 150 mins by liquid scintillation counting method; format: cell-based
Procedure, shortened: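 HEK 293 cells transfected with D2R plasmid, cultured in MEM without then with fetal bovine serum (4 h, 24 h). Seeded overnight, then intact cells incubated with [3H]-sulpiride (2.2 nM) plus compounds for 150 min at 4 °C. Cells were rinsed in ice-cold MEM, lysed in 1% SDS, and counted by liquid scintillation. IC50 from nonlinear dose-response fit; Ki by Cheng-Prusoff.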

Homo sapiens = organism: Homo sapiens; experiment: Selectivity ratio of Ki for human D2 receptor expressed in HEK293 cells to Ki for human D3 receptor expressed in HEK293 cells; format: cell-based
D(3) dopamine receptor [5] = biological target: T2, D(3) dopamine receptor; experiment: Displacement of [3H]-sulpiride from human D3 receptor expressed in HEK293 cells after 150 mins by liquid scintillation counting method; format: cell-based
D(3) dopamine receptor [6] = biological target: T2, D(3) dopamine receptor; experiment: Potency index, ratio of N-(4-(4-(2,4-dichlorophenyl)piperazin-1-yl)butyl)-1H-indole-2-carboxamide hydrochloride Ki to compound Ki for displacement of [3H]-sulpiride from human D3 receptor expressed in HEK293 cells; format: cell-based
D(3) dopamine receptor [7] = biological target: T2, D(3) dopamine receptor; experiment: Potency index, ratio of quinpirole EC50 to compound EC50 for agonist activity at human D3 receptor expressed in HEK293 cells; format: functional, cell-based

Row | Compound | inhibition (D(2) dopamine receptor [1]) | further results
1 | O=C1c2ccccc2C(=O)N1CCCCN1CCN(c2cccc(C(F)(F)F)c2)CC1 | 37.9% and 44% | –
2 | O=C1c2ccccc2C(=O)N1CCCCN1CCN(c2ccccc2F)CC1 | 31.8% | –
3 | O=C(NCCCCN1CCN(c2cccc(Cl)c2Cl)CC1)c1cc2ccccc2[nH]1 | – | EC50 (D(3) dopamine receptor [2]): 0.026 nM
4 | O=C(NCCCCN1CCN(c2ccc(Cl)cc2Cl)CC1)c1cc2ccccc2[nH]1 | 22.7% | inhibition (D(2) dopamine receptor [3]): < 50%; Ki (D(2) dopamine receptor [4]): > 23900 nM
5 | O=C1c2ccccc2C(=O)N1CCCCN1CCN(c2c(F)cccc2F)CC1 | 10.3% | –
6 | CCN1CCCC1CNC(=O)c1cc(S(N)(=O)=O)ccc1OC (configuration not stated) | 92.2% | –
7 | O=C(CCCCN1CCN(c2ccccc2F)CC1)Nc1nc2ccccc2s1 | – | Ratio Ki (Homo sapiens): 45
8 | O=C1c2ccccc2C(=O)N1CCCCN1CCN(c2cccc(Cl)c2)CC1 | 64.8% | –
9 | O=C1c2ccccc2C(=O)N1CCCCN1CCN(c2ccc(Cl)cc2Cl)CC1 | 30.2% | –
10 | O=C(CCCCN1CCN(c2ccc(Cl)cc2Cl)CC1)Nc1nc2ccccc2s1 | – | Ratio Ki (Homo sapiens): 63.8
11 | O=C1c2ccccc2C(=O)N1CCCCN1CCN(c2cccc(Cl)c2Cl)CC1 | 70.3% | –
12 | O=C1c2ccccc2C(=O)N1CCCCN1CCN(c2cc(C(F)(F)F)ccc2F)CC1 | -4.7% | –
13 | O=C1c2ccccc2C(=O)N1CCCCN1CCN(c2ccc(Cl)cc2F)CC1 | 2.8% | –
14 | COc1ccccc1C1CCN(CCCCN2C(=O)c3ccccc3C2=O)CC1 | 92.2% | –
15 | O=C1c2ccccc2C(=O)N1CCCCN1CCN(c2ccc(F)cc2F)CC1 | 4.8% | –
16 | O=C1c2ccccc2C(=O)N1CCCCN1CCN(c2cccc(F)c2F)CC1 | 17.7% | Ki (D(3) dopamine receptor [5]): 19.3 nM; Ki (D(2) dopamine receptor [4]): 2160 nM; Ratio Ki (Homo sapiens): 112; Ratio Ki (D(3) dopamine receptor [6]): 21; EC50 (D(3) dopamine receptor [2]): 0.00048 nM; Ratio EC50 (D(3) dopamine receptor [7]): 199 to 200
17 | O=C1c2ccccc2C(=O)N1CCCCN1CCN(c2ccc(F)cc2)CC1 | -6.3% | –
18 | O=C1c2ccccc2C(=O)N1CCCCN1CCC(n2c(=O)[nH]c3cc(Cl)ccc32)CC1 | 56.1% | –
19 | O=C1c2ccccc2C(=O)N1CCCCN1CCN(c2ccccc2Cl)CC1 | 28.7% | –
